From PubChem
Ba/F3 V617F tox = reduced viability of JAK2V617F-dependent Ba/F3 cells, primary screen, JAK2V617F inhibitor project, cell-based, Ba/F3 EpoR-JAK2V617F, luminescence; ATP luminescence; hit rate 1.1% among 220,000; inhibition, % at 5.6 µM; AID 1446, 2008;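 active = inhibition above the campaign mean plus 3 SD over all tested compounds, cut at about 24% in these data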;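 also: cytokine-independent growth of Ba/F3 cells driven by EpoR plus mutant JAK2; 0% = DMSO-treated cells and 100% = JAK inhibitor I control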
BaF3 parental = parental Ba/F3 cell viability inhibition, counter-screen for JAK2V617F inhibitor project, murine pro-B, CellTiter-Glo luminescence; AID 1486, 2009; hit rate 1.1% among 220,000; CellTiter-Glo ATP luminescence; inhibition, % at 5.6 µM;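 active = inhibition above a per-campaign cutoff, the mean inhibition of all tested compounds plus 3 SD, cut at about 27% in these data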;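 also: 0% = DMSO wells and 100% = JAK Inhibitor I control wells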
MT stabilizer = microtubule stabilizers in HeLa cells, primary screen, imaging, high-content imaging | HeLa tubulin immunostaining HCS, 24 h; share of cells brighter than vehicle mean+2SD | % tubulin-high responders, % at 10 µM | hit rate 0.83% among 200,000;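 active = plate Z-score above 3 for both tubulin-high and condensed-nucleus cell shares, with cell loss under 80%, at 10 µM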;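 also: anti alpha tubulin signal scored within the nucleus-defined area of each cell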
IEC-6 cytotox = cytotoxicity in IEC-6 intestinal epithelial cells, primary screen, cytotoxicity control for KLF5 inhibitor project, cell-based, luminescence; hit rate 0.78% among 290,000; inhibition, % at 5 µM; IEC-6 cytotoxicity, luminescence viability; AID 1825, 2009; in the data active = inhibition above about 22%;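 also: 0% = plate median of test compound wells and 100% = cytotoxic reference compound wells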
bCat nuc transl = modulators of beta-catenin nuclear translocation, primary screen, imaging, HeLa cells, immunofluorescence, high-content | nuclear translocation activity, % at 5 µM | hit rate 0.3% among 190,000 | AID 1665, 2009;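 active = nuclear translocation activity above 50% at 5 µM, with a well cell count of 50 or more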;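 also: per-cell ratio of nuclear to cytoplasmic median beta-catenin stain intensity; plate controls were DMSO negative control for no effect and GSK-3 inhibitor IX positive control for full effect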
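Test system: human HeLa cell line; Doses: 5 µM primary, 0.02–20 µM confirmation; Incubation: 24 h compound exposure, 37°C; Detection: beta-catenin immunofluorescence imaging with DAPI; Read-out: beta-catenin nuclear/cytoplasmic ratio, % activation.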
APP transl inh = inhibitors of APP translation via 5'UTR reporter, primary screen, APP 5'UTR luciferase, SH-SY5Y cells; SH-SY5Y APP 5'UTR-luciferase reporter, luminescence; hit rate 0.82% among 190,000; inhibition, % at 2 µM; AID 1285, 2008;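 active = inhibition above a set limit, derived from the sample mean plus 3 SD, cut at about 45% in these data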
* hit, by the source's call; x = no result shown. Compounds with a hit are over-represented: about 2.2% of the library has one in this group of screens.

SMILES | Ba/F3 V617F tox | BaF3 parental | MT stabilizer | IEC-6 cytotox | bCat nuc transl | APP transl inh
Cc1cccc(C(=O)OCc2cncs2)c1 | 4 | 5 | 3 | 4 | -1 | -2
CCCCCc1ccc(OCCCC[n+]2cccc(C)c2)c(CCCCC)c1 | 102* | 95* | 56* | 21 | 4 | 14
CC1=NN(c2ccccc2)C(=O)/C1=C\c1cc(C)n(-c2ccccc2)c1C | 1 | 1 | 4 | 25* | 0 | -50
CCOC(=O)Cc1c(C)nc2c(-c3ccccc3)c[nH]n2c1=O | 6 | 4 | 19* | 3 | -1 | -13
O=C(COC(=O)CCc1c[nH]c2ccccc12)NC(c1ccccc1)c1ccccc1 | 0 | 76* | 5 | -5 | -2 | 13
O=c1c2ccccc2[nH]c(=S)n1CCCN1CCN(c2ccccc2F)CC1 | x | x | x | 16 | x | x
O=S(=O)(Nc1nc2ccccc2nc1Nc1ccc2c(c1)OCO2)c1ccc(F)cc1 | 0 | 5 | 4 | 2 | 0 | 12
COc1ccc(C(=O)Nc2ccc(Cl)c(S(=O)(=O)Nc3ccccc3OC)c2)cc1 | -2 | 4 | 4 | 2 | 9 | -12
CCOc1cc(/C=N/NC(=O)C(=O)Nc2cc(Cl)ccc2C)ccc1O | -2 | 0 | 2 | 3 | -1 | 0
Cc1ccccc1Cc1c(C)nc2nc(SCC(=O)NCc3ccco3)nn2c1C | 2 | 5 | 7 | -6 | 5 | -18
CSc1cc(-c2ccccc2)n(Cc2ccccc2Cl)c(=O)c1C#N | -2 | 0 | 43* | 0 | x | 6
O=[N+]([O-])c1ccc(N=NN(CCO)CCO)cc1 | -3 | 4 | 4 | -3 | 1 | -13
O=C(/C=C/c1ccccc1)Nc1ccc(Cl)cn1 | 2 | 10 | 25* | 19 | 3 | -80
CC[C@H](C)C(=O)O[C@H]1C[C@@H](C)C=C2C=C[C@H](C)[C@H](CC[C@@H]3C[C@@H](O)CC(=O)O3)[C@H]21 | 3 | 8 | 6 | -3 | x | 8
Cc1cc(Sc2nnc(N)s2)c2ccccc2n1 | 96* | 77* | x | 18 | 3 | x
Cc1ccc(-n2nc(C)c(NC(=O)CCl)c2C)cc1C | 5 | 14 | 7 | 2 | 13 | -27
COC(=O)C(C)Oc1ccc(-c2nccc(-c3ccccn3)n2)cc1 (centres undefined) | x | x | x | 5 | x | x
O=C(N/N=C1\CC2CC=CC12)c1ccccc1Cl (centres undefined) | 1 | 3 | 7 | 4 | 1 | -8
C[n+]1c2n(c3ccccc31)N=C(c1ccccc1)CS2 | 91* | 68* | 7 | 4 | -2 | -2
CCOC(=O)c1sc(NNC(=O)c2ccc(C)cc2)nc1C | -6 | 1 | x | 1 | 0 | x
CCn1c(C)nc2cc(C(=O)N/N=C(\C)c3ccccc3O)ccc21 | 7 | 7 | 4 | 2 | 0 | -56
O=C(/C=C/c1ccccc1)NC(=S)Nc1ccc(N2CCOCC2)c(Cl)c1 | -4 | 1 | 1 | -6 | -2 | 7
CCCCc1ccc(N/C(N)=N/c2nc(C)cc(C)n2)cc1 | 41* | 35* | x | 12 | -2 | x
O=C1CN(C(=O)COC(=O)c2oc3ccccc3c2COc2ccccc2)c2ccccc2N1 | -3 | 2 | 1 | 0 | x | 45*
COC(=O)c1sccc1NC(=S)N1CCN(c2cc(C)ccc2C)CC1 | 1 | 2 | 17* | -4 | -2 | 6
SMILES | Ba/F3 V617F tox | BaF3 parental | MT stabilizer | IEC-6 cytotox | bCat nuc transl | APP transl inh
CCCCOC(=O)c1cc(=O)[nH]c(=O)[nH]1 | -1 | -1 | 2 | -4 | -3 | -10
COc1ccccc1NC(=O)N(Cc1cc2cc(OC)c(OC)cc2[nH]c1=O)CC1CCCO1 (centres undefined) | 2 | 10 | 1 | -1 | -8 | 2
O=C(O)c1ccc(/C=N/NC(=O)c2cc(-c3cccs3)nc3ccccc23)cc1 | -1 | 10 | 3 | 6 | 2 | -7
CCOc1cc(NC(=O)C(C)C)c(OCC)cc1NC(=O)Nc1ccccc1 | x | x | x | 0 | x | x
COc1ccc(-c2nn3c(-c4cccc(C)c4)nnc3s2)cc1OC | -3 | 2 | 33* | -2 | x | -2
CCCCCCCOC(=O)C[N+](C)(C)CCOC1CC2CCC1(C)C2(C)C (centres undefined) | 101* | 85* | 8 | 4 | 0 | 10
CN(C)c1ccc(-c2nc3ccccc3n2C)cc1 | 44* | 53* | 3 | 12 | 2 | -98
Cc1ccc(N/C(N)=N/c2nc(C)cc(C)n2)cc1 | -1 | 4 | 2 | 6 | 3 | 4
C=CCN(C(=O)CN1CCOCC1)c1nc(C)c(-c2ccccc2)s1 | 6 | 27* | 3 | -12 | -4 | -21
O=c1cc(Nc2ccc3c(c2)OCCO3)[nH]c(=O)n1C1CCCCC1 | 12 | 3 | 49* | 2 | 0 | 83*
Cc1nn(-c2cccc(C(F)(F)F)c2)c(Cl)c1/C=N/Nc1cccc(C(=O)O)c1 | -3 | 4 | 1 | 4 | 0 | -159
Fc1ccccc1Cc1noc(CN2CCC(OCc3cccnc3)CC2)n1 | 1 | 5 | 2 | -4 | 0 | -24
COc1ccccc1Nc1ccc(C(=O)NCc2cccs2)cn1 | -3 | 7 | 3 | 2 | 1 | 2
CCOc1cccc(-c2c(C(=O)N/N=C(\C)c3ccccn3)nnn2-c2nonc2N)c1 | x | x | x | 52* | x | x
O=S(=O)(c1ccc(N2CCC(c3ccc(Cl)cc3)=N2)cc1)N(CCO)CCO | -1 | 7 | 2 | 0 | -2 | -6
CSc1nsc2nc(=O)c(/C=C3\C=Nc4ccccc43)c(N)n12 | 0 | 56* | 2 | -9 | 1 | -21
COc1cc2c(cc1OC)C(C)N(C(=O)Nc1ccc(F)cc1)CC2 (centres undefined) | x | x | x | 17 | x | x
CCOC(=O)N1CCC(NC(=O)c2ccc3c(c2)sc2nc(-c4ccc(OC)cc4)cn23)CC1 | 0 | 27* | 4 | 2 | 0 | -1
c1cc[n+](CCC[n+]2ccccc2)cc1 | x | x | x | 4 | x | x
COc1ccc(-c2cc(C(=O)NN)[nH]n2)cc1OC | -2 | -2 | 5 | 1 | 0 | 73*
Cn1c(-c2ccccc2)c(C(=O)CCl)c2ccccc21 | 1 | 5 | 7 | 3 | 1 | -12
O=C(C1=NN[C@@H]2C(=O)N(c3cccc(C(F)(F)F)c3)C(=O)[C@H]12)c1cnccn1 | -4 | 0 | x | 7 | 2 | x
Cc1cc(C)nc(NC(=O)c2ccc(COc3ccccc3Cl)cc2)c1 | 62* | 71* | 5 | 19 | 0 | 3
Cc1ccc(-n2ncc3c(NCc4ccco4)ncnc32)cc1C | -4 | -1 | 9.4* | 3 | 0 | -129
C=CCCC1(C)C(=O)N(c2ccccc2)c2ccccc21 (centres undefined) | -4 | -3 | 19* | 5 | x | 7
